Results taken from ChEMBL document CHEMBL1128321, “Piperazinylalkyl heterocycles as potential antipsychotic agents” (J Med Chem, 1995).
pKi: −log10 of the molar value.

Assays:
[1] = Stability half-life at pH-2; assay type: physicochemical
Summary of the method: (§1)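 Half-life measured in solution at pH 2, about 3 × 10⁻³ M compound in citric acid–phosphate buffer at 22 °C.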

Rattus norvegicus [2] = assay: Conditioned avoidance response activity was determined by the ability to block the conditioned avoidance of a foot shock at 5 mg/kg(ip); assay type: functional
Summary of the method: (§2)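 Male Fischer 344 rats (300–500 g) trained on a discrete-trial single-lever task, pressing the lever to avoid an impending shock; block of responding read at time of peak effect. Escape loss = percent of animals failing to escape the shock; >20% escape loss with CAR inhibition taken as potential for sedation.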

Rattus norvegicus [3] = assay: Conditioned avoidance response activity was determined by the ability to block the conditioned avoidance of a foot shock at 15 mg/kg(ip); assay type: functional; summary of the method: as §2
Rattus norvegicus [4] = assay: Percentage of animals failing to escape the shock was measured and affords a rough index for nonspecific sedation at 5 mg/kg(ip)(>20% esc loss = potential for sedation); assay type: functional; summary of the method: as §2
Rattus norvegicus [5] = assay: Conditioned avoidance response activity was determined by the ability to block the conditioned avoidance of a foot shock (ip); assay type: functional
Summary of the method: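 Male Fischer 344 rats (300–500 g) were trained on a single-lever discrete-trial task in which a lever press avoids an impending shock. Block of avoidance was scored at the time of peak effect. […] The percentage of rats failing to escape the shock (escape loss) was also recorded.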

Rattus norvegicus [6] = assay: Percentage of animals failing to escape shock was measured, affording a rough index for nonspecific sedation at 5 mg/kg(ip)
[7] = Stability half-life at pH-2; stable; assay type: physicochemical; summary of the method: as §1
[8] = molecular target: T1, 5-hydroxytryptamine receptor 1A (Rattus norvegicus, UniProt P19327); assay: Binding affinity was determined against 5-hydroxytryptamine 1A receptor using […]
T1 sequence (P19327 whole entry): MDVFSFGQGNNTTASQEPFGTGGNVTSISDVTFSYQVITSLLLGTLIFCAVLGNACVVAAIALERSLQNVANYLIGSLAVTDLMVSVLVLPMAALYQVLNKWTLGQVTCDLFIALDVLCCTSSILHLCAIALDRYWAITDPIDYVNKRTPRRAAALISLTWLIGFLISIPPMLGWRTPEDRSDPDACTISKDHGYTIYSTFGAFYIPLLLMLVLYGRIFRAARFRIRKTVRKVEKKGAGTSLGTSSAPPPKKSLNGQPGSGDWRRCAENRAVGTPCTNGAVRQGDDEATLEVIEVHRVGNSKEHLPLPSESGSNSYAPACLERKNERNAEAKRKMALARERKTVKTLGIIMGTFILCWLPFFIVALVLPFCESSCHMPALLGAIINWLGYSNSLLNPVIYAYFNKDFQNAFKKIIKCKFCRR

Q: With `CC(C)Oc1ccccc1N1CCN(Cc2ccc(CN3CCCCC3=O)n2C)CC1` [RWJ-25730] as the compound, how does the half-life [1] read?
A: Its half-life is 1.37 h.

Q: What about the inhibition in vivo at 5 mg/kg (Rattus norvegicus [2]) of the same compound?
A: The inhibition in vivo at 5 mg/kg was 87%.

Q: What about the inhibition in vivo at 15 mg/kg (Rattus norvegicus [3]) of the same compound?
A: Its inhibition in vivo at 15 mg/kg is 98%.

Q: What about the Esc loss (Rattus norvegicus [4]) of the same compound?
A: The Esc loss was 8%.

Q: Which ED50 (Rattus norvegicus [5]) does the source give for `O=C1CC2(CCCC2)CC(=O)N1CCCCN1CCN(c2ncccn2)CC1` [BUSPIRONE] here?
A: Its ED50 is 4.5 mg/kg.

Q: With `COc1ccccc1N1CCN(Cc2ccc(CN3CCCCCCC3=O)o2)CC1.O=C(O)CCC(=O)O` as the compound, how does the Esc loss (Rattus norvegicus [6]) read?
A: Its Esc loss is 19%.

Q: And the T1/2 [7]?
A: Its T1/2 is “Stable”.

Q: What about the inhibition in vivo at 15 mg/kg (Rattus norvegicus [3]) of the same compound?
A: The inhibition in vivo at 15 mg/kg was 99%.

Q: What about the pKi [8] of the same compound?
A: The pKi was 7.49.

Q: With `CC(C)Oc1ccccc1N1CCN(Cc2ccc(CN3CCCCCCC3=O)o2)CC1.O=C(O)CCC(=O)O` as the compound, how does the Esc loss (Rattus norvegicus [6]) read?
A: The Esc loss was 1%.

Q: What about the T1/2 [7] of the same compound?
A: Its T1/2 is “Stable”.

Q: What about the inhibition in vivo at 15 mg/kg (Rattus norvegicus [3]) of the same compound?
A: Its inhibition in vivo at 15 mg/kg is 76%.

Q: What about the pKi [8] of the same compound?
A: Its pKi is 7.54.
